An excerpt weighted towards active compounds, which were near 1.5% of everything screened.
NR2E3 ag-1 = inhibitors of NR2E3-RetCOR corepressor binding, primary screen, NR2E3 agonist project, biochemical, TR-FRET, GST-NR2E3, biotin-RetCOR. 0.12% of 320,000 active. Photoreceptor-specific nuclear receptor (Homo sapiens), Q9Y5X4. 1536-well. inhibition of corepressor binding, % at 4.78 µM;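 active = percent inhibition above the cutoff of mean plus 3 SD of all tested compounds, set per screening campaign, cut at about 20% in these data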;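 note: 0% = DMSO wells and 100% = biotin wells as full block of FRET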
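System: GST-tagged NR2E3 plus biotinylated RetCOR corepressor; Amount: 1.35 nM GST-tagged NR2E3 final; Dosing: single nominal compound dose of 4.8 µM; Schedule: 5 h incubation at 4 °C; Technique: TR-FRET with europium anti-GST and streptavidin-D2, 340 nm excitation; Controls: biotin wells as high control, 0.6% DMSO wells as low control.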
NR1D1 modulator = modulators of Rev-erb alpha DNA binding, primary screen, biochemical, FITC-DNA, fluorescence polarization, uHTS. Nuclear receptor subfamily 1 group D member 1 (Homo sapiens), P20393. activity, % at 10 µM. 0.79% of 370,000 active. Rev-erbα–FITC-DNA binding, 90 min. AID 1259318, 2017;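 active = activity above about 14%, limit read from the data; passing the limit was not always enough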;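 note: 0% = DMSO wells with 35 nM protein and 100% = DMSO wells with 750 nM protein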
Target sequence (P20393 whole entry, looked up): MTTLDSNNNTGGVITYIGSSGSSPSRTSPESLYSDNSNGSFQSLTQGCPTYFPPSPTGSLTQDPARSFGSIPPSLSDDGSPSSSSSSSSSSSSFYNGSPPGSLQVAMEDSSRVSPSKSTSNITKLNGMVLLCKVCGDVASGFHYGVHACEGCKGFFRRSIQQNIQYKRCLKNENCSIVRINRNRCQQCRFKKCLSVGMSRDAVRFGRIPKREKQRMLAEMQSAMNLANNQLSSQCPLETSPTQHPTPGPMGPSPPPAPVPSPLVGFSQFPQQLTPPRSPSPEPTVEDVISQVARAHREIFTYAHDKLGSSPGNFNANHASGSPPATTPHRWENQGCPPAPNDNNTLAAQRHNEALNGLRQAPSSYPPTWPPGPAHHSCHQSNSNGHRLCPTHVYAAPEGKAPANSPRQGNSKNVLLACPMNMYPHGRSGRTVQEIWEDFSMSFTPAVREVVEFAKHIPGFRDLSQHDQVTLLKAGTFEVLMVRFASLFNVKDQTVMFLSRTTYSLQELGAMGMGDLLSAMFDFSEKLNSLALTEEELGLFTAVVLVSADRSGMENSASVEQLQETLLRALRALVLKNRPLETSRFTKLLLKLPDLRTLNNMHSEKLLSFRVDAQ
PG9 Ab binder = binders of HIV-1 gp120 antibody PG9, primary screen, biochemical, TR-FRET | HIV-1 gp120 / PG9 antibody interaction | TR-FRET gp120-PG9 antibody binding | inhibition, % at 6.7 µM | 0.43% of 360,000 active | AID 624416, 2012; in the data active = inhibition above about 8.5%
NR2E3 ag-2 = NR2E3 agonists in two-hybrid cells, primary screen, cell-based, luminescence, CHO-S, Gal4-NCOR/VP16-NR2E3; AID 602229, 2012; 0.35% of 360,000 active; inhibition of corepressor binding, % at 3.98 µM; luciferase;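 active = inhibition above the mean of all tested compounds plus 3 SD, cut at about 70% in these data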;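 note: 0% = DMSO with NR2E3 transfected cells and 100% = cells lacking NR2E3 construct; higher means lower luciferase signal from less NR2E3 corepressor binding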
NR2E3 ag confirm = NR2E3 agonist confirmation in cells, cell-based, luminescence, CHO-S two-hybrid; shares compounds with NR2E3 ag-2; CHO-S mammalian two-hybrid NR2E3-NCOR, luciferase luminescence; inhibition, % at 3.98 µM; 51% of 2,300 active;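 active = average inhibition above a cutoff equal to the mean inhibition of all tested compounds plus one SD, cut at about 70% in these data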;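 note: 0% = DMSO in NR2E3 cells and 100% = DMSO in cells lacking NR2E3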
VP16 counter = GAL4-VP16 reporter modulators, confirmation, counter-screen for NR2E3 agonist project, cell-based, luminescence, CHO-S, high throughput | shares compounds with NR2E3 ag-2 | CHO-S GAL4-VP16 luciferase reporter | inhibition, % at 3.98 µM | 29% of 2,300 active;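 active = mean inhibition above a cutoff equal to the average over all tested compounds plus one standard deviation, cut at about 70% in these data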;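 note: luciferase from a UAS reporter driven by GAL4-VP16 transactivation; 0% = DMSO with VP16-transfected cells and 100% = DMSO with cells lacking VP16; higher means less reporter light so more repression of VP16 activity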
Numbers without * were called inactive; . = no result given.

SMILES | NR2E3 ag-1 | NR1D1 modulator | PG9 Ab binder | NR2E3 ag-2 | NR2E3 ag confirm | VP16 counter
Cc1nc2c(-c3ccccc3)cnn2c(N)c1-c1ccccc1 | . | -5 | -2 | 74* | 55 | -6
Oc1[nH]c2ccccc2c1N=NC(=S)N1CCOCC1 | -5 | . | . | 101* | 75* | 38
O=C(CSc1nnc(-c2ccco2)n1-c1ccc(Cl)cc1)Nc1ccc(S(=O)(=O)Nc2nccs2)cc1 | . | 0 | . | . | . | .
COc1cccc(-c2nnc3sc(-c4ccccc4)nn23)c1 | 2 | 4 | 8 | -30 | . | .
CCOc1ccc(S(=O)(=O)N2CCC(C(=O)N3CCN(c4ccccc4F)CC3)CC2)cc1C | -2 | -4 | 0 | 48 | 6 | 44
O=C1CSc2ccc(C(=O)N3CCCC(C(=O)N4CCCN(Cc5ccccc5)CC4)C3)cc2N1 (stereo not given) | . | 5 | . | . | . | .
CC(=O)OCC(=O)[C@@]1(O)CCC2C3CCC4=CC(=O)CC[C@]4(C)C3C(=O)C[C@@]21C (stereo not given in full) | . | -1 | . | . | . | .
CCOC(=O)CNC(=O)c1ccccc1 | 2 | 5 | 0 | 5 | . | .
O=C1NC(=O)/C(=C/c2ccccc2OCc2ccccc2)S1 | 4 | -9 | 0 | 51 | 57 | 45
CCc1cccc(CC)c1NC(=S)NCCc1c(C)[nH]c2ccc(C)cc12 | 4 | -5 | -1 | 71* | 19 | 6
CC(C)(C)OC(=O)C1[C@H](O)C=CC[C@H]1S(=O)c1ccccc1 (stereo not given in full) | . | 7 | . | . | . | .
Cc1ccc(NC(=O)Cn2nnc(-c3ccncc3)n2)cc1C | . | 1 | . | . | . | .
Cc1cc(C)c(C#N)c(SCc2nnc(-c3ccccc3)o2)n1 | -3 | 1 | 0 | 88* | 73* | 38
Nn1c(SCC(=O)Nc2cccc3ccccc23)nnc1-c1cc(-c2ccc(Cl)cc2)n[nH]1 | . | 6 | . | . | . | .
C1=C(CCNc2ncnc3c2[nH]c2ccccc23)CCCC1 | 0 | -1 | -1 | 74* | 97* | 81*
CC(=O)NC(c1ccccc1)c1cc([N+](=O)[O-])c2cccnc2c1O (stereo not given) | -8 | 4 | 0 | 57 | 94* | 31
CCCNC(=O)C[C@H]1CC[C@H]2[C@@H](COc3ccc(NC(=O)c4cncs4)cc3C(=O)N2C)O1 | . | 25 | . | . | . | .
Cc1ccc(C=C2C=C(c3ccccc3)OC2=O)cc1 | . | -6 | 0 | -103 | . | .
CCOC(=O)NC[C@@]1(C(=O)OC)CC(=O)N(Cc2ccc(Cl)cc2)[C@@H]1c1ccc(OC)cc1 | . | 1 | . | . | . | .
OC(c1cc(-c2ccc(C(F)(F)F)cc2)nc(C(F)(F)F)c1)C1CCCCN1 (stereo not given) | -1 | 1 | 0 | 92* | 59 | 48
COC(CNC(=O)CSCc1nc(-c2ccc(SC)cc2)oc1C)OC | -3 | -1 | 2 | 69 | 78* | 49
CCCC(=O)Nc1ccc2c(c1)C(=O)N(C)[C@H]1CC[C@@H](CC(=O)OC)O[C@@H]1CO2 | . | 4 | . | . | . | .
CC1c2cc3c(cc2CCN1C(=O)c1ccc(C(F)(F)F)cc1)OCCCO3 (stereo not given) | -2 | 6 | 0 | 59 | 21 | 39
Nc1c(N2CCCC2)cc(Cl)c2nonc12 | 1 | . | . | -5 | . | .
C[C@H]1CCCCO[C@@H](CN(C)CC2CC2)[C@@H](C)CN([C@@H](C)CO)C(=O)c2cc(NS(=O)(=O)c3ccccc3)ccc2O1 | . | 5 | -2 | . | . | .
SMILES | NR2E3 ag-1 | NR1D1 modulator | PG9 Ab binder | NR2E3 ag-2 | NR2E3 ag confirm | VP16 counter
O=C1c2ccccc2C(=O)c2c1oc(C(F)(F)F)c2C(=O)c1ccccc1 | 4 | 0 | 0 | 112* | 98* | 87*
CCOC(=O)c1ccc(NS(=O)(=O)c2cc3c4c(c2)CCN4C(=O)CC3)cc1 | -2 | 7 | 0 | 63 | 22 | 28
Cc1cccc(NC(=O)CCN2C(=O)c3ccccc3C2=O)n1 | 0 | 6 | 2 | -7 | . | .
CCOC(=O)[C@]12CCCCC/C=C\1N(CCc1ccc(Cl)cc1)C(=O)[C@H]2CC(=O)N1CCN(C(=O)c2ccco2)CC1 | . | -5 | . | . | . | .
Cc1cccc(CSc2cccc3cccnc23)c1 | 3 | 14 | 0 | 88* | -51 | -104
COc1ccc2[nH]cc(C(C)c3c[nH]c4ccccc34)c2c1 (stereo not given) | . | -2 | . | . | . | .
Cc1ccc(/C=C2/CNC/C(=C/c3ccc(C)cc3)C2=O)cc1 | . | 4 | 0 | 65 | 15 | -10
CC(NNC(=S)N1CCN(c2ccccn2)CC1)c1nccc2ccccc12 (stereo not given) | . | -4 | -1 | 83* | 5 | 14
Cc1cccc(C(=O)NNC(=S)NC(=O)c2cccs2)c1 | 1 | -3 | -4 | 54 | 46 | 1
O=C1NC(=O)C(c2ccc(F)cc2)N1 (stereo not given) | 4 | 3 | 2 | 107* | -5 | 7
CC(=O)Nc1ccc(SCC(=O)c2cc(C)n(Cc3cccs3)c2C)cc1 | 1 | 1 | 0 | 66 | 54 | 2
O=C(NCCc1ccccc1)OCc1cn(-c2cccc(F)c2F)nn1 | . | 5 | . | . | . | .
Cc1cc(N2C(=O)C(O)=C(C(=O)c3ccc(C)o3)C2c2cccc(Oc3ccccc3)c2)no1 (stereo not given) | 17 | -5 | 7 | -11 | . | .
Cc1sc2ncnc(NC3CCN(Cc4ccccc4)CC3)c2c1C | -7 | 0 | 0 | 75* | 95* | 80*
O=S(=O)(Nc1ccc2c(c1)OCCO2)c1ccc(F)c(F)c1 | -2 | -8 | -1 | 37 | . | .
O=C(Nc1ccc(NS(=O)(=O)c2ccccc2)cc1)c1ccc(Cl)cc1 | -2 | -4 | 1 | 8 | . | .
COC(=O)[C@]12C[C@H](CC(=O)NCCc3ccccc3OC)C(=O)N(CCc3ccc(OC)c(OC)c3)C1=C[C@H](COCc1ccccc1)O[C@@H]2C | . | 6 | . | . | . | .
CSc1ccc(C=Nn2c(-c3cc(C)[nH]n3)n[nH]c2=S)cc1 | . | 6 | . | . | . | .
COc1cc(NC(=O)c2ccccn2)ccc1NC(=O)c1ccccc1Cl | . | -5 | . | . | . | .
Cc1sc2ncnc(NCCc3ccc(S(N)(=O)=O)cc3)c2c1C | 2 | 5 | 0 | 89* | 94* | 77*
O=C(NCc1cccnc1)/C(=C\c1ccc(-c2ccc(Cl)c(Cl)c2)o1)S(=O)(=O)c1ccccc1 | 1 | -6 | -2 | 92* | 99* | 36
